Source: PubChem (several laboratories)
MsrA inhibitor: bovine MsrA enzyme inhibitors, primary screen, biochemical, absorbance, HTS. Methionine sulfoxide reductase A (Bos taurus). purified bovine MsrA, absorbance read-out. inhibition, % at 15.5 µM. 360,000 tested, 0.75% active; in the data active = inhibition above about 4.5%;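 also: 0% = vehicle wells with enzyme and 100% = reference inhibitor wells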
TbMetRS inhib: T. brucei MetRS inhibitors, primary screen, biochemical, luminescence. methionyl-tRNA synthetase (Trypanosoma brucei brucei). purified T. brucei MetRS, ATP depletion, Kinase-Glo luminescence. inhibition, % at 11.9 µM. 360,000 tested, 0.4% active. AID 624268, 2012;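 active = inhibition above a per-plate cutoff of the control wells' mean inhibition plus 3 SD, cut at about 5.5% in these data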;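 also: 0% = DMSO wells median and 100% = median of wells with control inhibitor compound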
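Test system – parasite MetRS enzyme · Reagent – substrates ATP, L-methionine and bulk Escherichia coli tRNA · Doses – 11.9 µM compound single dose, 0.9% DMSO · Times – 15 min enzyme-compound preincubation, 2 h reaction, 10 min detection, 25 °C · Signal – Kinase-Glo luminescence, ATP depletion format · Controls – DMSO-only wells as low control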
MsrA act: bovine MsrA enzyme activators, primary screen, biochemical, absorbance, HTS; purified bovine MsrA, absorbance read-out; activation, % at 10.6 µM; 360,000 tested, 0.3% active; Methionine sulfoxide reductase A (Bos taurus); in the data active = activation above about 7.5%;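 also: 0% = vehicle and 100% = reference activator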
AHR activator: AHR activators, primary screen, cell-based, luminescence, luciferase reporter, human. Aryl hydrocarbon receptor (Homo sapiens), P35869. AHR-responsive luciferase reporter cells. activation, % at 5 µM. 320,000 tested, 2.5% active. AID 2796, 2010; in the data active = activation above about 47%;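 also: 0% = vehicle wells and 100% = reference agonist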
Target sequence (P35869 whole entry, looked up): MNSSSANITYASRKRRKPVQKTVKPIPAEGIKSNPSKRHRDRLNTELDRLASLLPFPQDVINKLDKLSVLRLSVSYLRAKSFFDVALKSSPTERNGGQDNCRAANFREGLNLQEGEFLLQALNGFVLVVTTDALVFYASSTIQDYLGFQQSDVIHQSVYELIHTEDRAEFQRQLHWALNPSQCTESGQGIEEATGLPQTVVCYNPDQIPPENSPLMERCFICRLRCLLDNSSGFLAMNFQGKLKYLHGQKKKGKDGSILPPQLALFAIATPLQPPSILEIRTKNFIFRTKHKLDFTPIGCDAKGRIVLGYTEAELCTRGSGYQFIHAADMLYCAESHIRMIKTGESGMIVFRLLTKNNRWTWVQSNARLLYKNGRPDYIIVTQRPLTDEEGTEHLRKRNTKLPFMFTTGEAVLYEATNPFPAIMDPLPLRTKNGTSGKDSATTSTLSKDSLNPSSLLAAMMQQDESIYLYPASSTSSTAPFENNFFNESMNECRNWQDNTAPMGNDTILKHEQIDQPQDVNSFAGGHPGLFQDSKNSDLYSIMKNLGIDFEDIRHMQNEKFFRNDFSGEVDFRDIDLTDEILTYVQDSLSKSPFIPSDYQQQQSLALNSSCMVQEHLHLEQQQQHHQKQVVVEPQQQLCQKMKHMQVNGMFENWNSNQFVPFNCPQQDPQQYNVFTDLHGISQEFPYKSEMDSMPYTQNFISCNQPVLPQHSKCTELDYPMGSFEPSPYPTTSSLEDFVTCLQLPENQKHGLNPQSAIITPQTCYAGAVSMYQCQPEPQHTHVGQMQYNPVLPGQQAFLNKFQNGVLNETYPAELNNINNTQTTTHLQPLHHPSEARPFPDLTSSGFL
AI-2 QS modul: Vibrio harveyi AI-2 quorum sensing modulators, primary screen, JMH597 strain, luminescence/OD600 ratio; activity change, % at 7.5 µM; Vibrio harveyi JMH597 AI-2 luminescence/OD600 ratio, 9 h; hits give low values; strain lacks LuxN and CqsS sensors; 0 = neutral-control median; 300,000 tested, 0.4% active; AID 2094, 2009; in the data active = activity change below about -75%, passing the limit was not always enough;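 also: luminescence divided by OD600 gain over 9 h not by final OD600 alone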
m5-HT2A agonist: mouse Htr2a agonists via beta-arrestin recruitment, primary screen, cell-based, luminescence | activation, % at 7.6 µM | CHO-K1 mHTR2A beta-arrestin complementation; percent of 30 µM serotonin response | 5-hydroxytryptamine receptor 2A (Mus musculus), P35363 | 360,000 tested, 0.66% active;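 active = activation above a run cutoff, the mean activation of all tested compounds plus 3 SD, cut at about 14% in these data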;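 also: 0% = plate median of compound wells and 100% = 30 µM serotonin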
AHR act cf: AHR activators, confirmation, cell-based, luminescence, luciferase reporter, human; shares compounds with AHR activator; human cells, AHR-responsive luciferase reporter; activation, % at 9 µM; 2,300 tested, 87% active; AID 2845, 2010; in the data active = activation above about 49%;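 also: HepG2 hepatoma cells carrying a DRE-driven firefly luciferase reporter; 0% = vehicle wells and 100% = reference agonist wells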
PXR counter: human PXR activators, counter-screen for AHR activator project, cell-based, luciferase luminescence; shares compounds with AHR activator; cell-based PXR reporter; activation, % at 11.6 µM; 2,300 tested, 88% active; in the data active = activation above about 11%;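 also: human hepatoma DPX-2 cells expressing full-length human PXR; 0% = DMSO and 100% = reference agonist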
The depositor's hits bear a star; . = not tested or not shown. Compounds with a hit are over-represented: about 4.4% of the library has one in this group of screens.

SMILES	MsrA inhibitor	TbMetRS inhib	MsrA act	AHR activator	AI-2 QS modul	m5-HT2A agonist	AHR act cf	PXR counter
Cc1nc(NC(=O)c2ccco2)sc1C(=O)Nc1ccc(Br)cc1	.	0	-3	108*	11	-1	145*	79*
COc1cccc(Nc2ccc(-n3ccnc3)nn2)c1	1	0	-3	81*	-3	3	79*	16*
O=C1c2ccccc2C(=O)c2c1cccc2N(CCO)CCO	0	-1	-1	131*	23	-1	14	8
Cc1ccc(-c2nnn3c2nc(NCCc2ccc(S(N)(=O)=O)cc2)c2ccccc23)cc1	-1	-1	-3	37	29	2	.	.
O=C(OCC1OC(n2ccc(=O)[nH]c2=O)C2OC12)c1ccccc1 (stereo not drawn)	1	0	-2	.	.	-1	.	.
O=C(CN1CCN(Cc2ccccc2Cl)CC1)N/N=C/C=C/c1ccco1	2	0	-5	38	.	1	.	.
Cc1cccc(Nc2ncnc3ccc(Br)cc23)c1	3	0	-13	101*	3	1	72*	30*
COc1ccc(/C=C/C(=O)c2oc3ccc(F)cc3c2C)cc1	.	0	-1	81*	23	0	130*	75*
COC(=O)c1sccc1-c1ccc(C(=O)Nc2cccc(Cl)c2)o1	3	0	-1	104*	10	-3	74*	25*
CCOC(=O)CSc1ccc(-c2nc3cc(C)c(C)cc3[nH]2)cn1	2	0	-3	14	28	1	.	.
Cc1c(NS(=O)(=O)c2cc(C(=O)NCc3cccnc3)ccc2Cl)c(=O)n(-c2ccccc2)n1C	-1	0	-4	1	.	-1	.	.
CCC(C)Oc1cc(-c2ccnc(Nc3cccc(Cl)c3)n2)ccn1 (stereo not drawn)	0	0	-1	114*	8	1	72*	31*
O=C(O)[C@@H]1C[C@@H](O)CN1	-2	.	.	.	.	.	.	.
Nc1nc(/C=C/c2ccc(F)cc2)nc(-c2ccccc2O)n1	0	-1	-10	109*	9	4	136*	18*
O=c1cc(-c2ccccc2)[nH]n2cnnc12	0	1	-9	3	12	3	.	.
Nc1c(C(=O)c2ccccc2)oc2ccccc12	0	-1	-6	112*	15	-5	140*	24*
O=C(CCCNC(=O)c1ccc(Cl)cc1)Nc1ccc(F)c(S(=O)(=O)N2CCOCC2)c1	-1	0	-1	2	.	-6	.	.
Cc1csc2ncc(C(=O)NCc3ccccc3Cl)c(=O)n12	1	0	-3	45	14	-1	.	.
COc1ccc(Nc2nc(C)cc(C)c2C#N)cc1OC	0	0	-2	114*	12	-2	59*	20*
O=C(Nc1nc(-c2ccccn2)cs1)c1ccco1	2	0	-4	20	32	1	.	.
COc1ccc(C2=NN(C(C#N)c3ccc(OC)c(OC)c3)C(c3ccccc3)C2)cc1 (stereo not drawn)	1	0	-1	107*	-1	-8	74*	21*
COC(=O)c1ccc2c(c1C(=O)OC)CN(S(=O)(=O)C(C)(C)C)[C@H]2CCO	1	0	1	.	.	1	.	.
Cc1cc(NC(=O)c2ccccc2-c2ccccc2)ccc1Br	2	0	-1	94*	14	-6	93*	153*
O=C(Nc1cccc(-c2csc(Nc3cccc(C(F)(F)F)c3)n2)c1)c1ccccc1	1	0	0	47	46	0	.	.
O=C1CN(C(=O)CNCc2ccccc2Cl)c2ccccc2N1	1	0	-2	88*	26	1	61*	39*
SMILES	MsrA inhibitor	TbMetRS inhib	MsrA act	AHR activator	AI-2 QS modul	m5-HT2A agonist	AHR act cf	PXR counter
CCn1c(O)c(/C=C2\C=Nc3ccccc32)sc1=Nc1ccccc1	-2	-1	-6	9	4	-2	.	.
C[C@@H]1CCCCO[C@@H](CN(C)S(=O)(=O)c2ccccc2)[C@@H](C)CN([C@H](C)CO)C(=O)c2cc(N(C)C)ccc2O1	0	-1	-2	.	.	-3	.	.
C#CCNC(=O)C1=C[C@H](C2CCCCC2)C[C@H](OCc2ccc(CO)cc2)O1	-1	0	-1	0	5	2	.	.
c1ccc(-c2ccc3c(c2)c2c4n3CCN=C4CCC2)cc1	1	-1	-1	93*	16	-9	84*	11*
[O-][n+]1onc2c3cc(-c4ccccc4)nnc3ccc21	1	-1	-2	88*	32	-1	108*	.
O=C(C(=O)N1CCN(C(=O)c2ccco2)CC1)c1ccccc1	0	-1	.	.	.	5	.	.
Cc1cc(C)c(C#N)c(Nc2ccc3c(c2)OCCO3)n1	-1	0	-7	86*	0	4	103*	22*
COc1cccc(C(=O)Nc2c(C(N)=O)oc3ccccc23)c1	0	0	-3	94*	-12	-2	133*	21*
C=CCn1c(SCC(=O)N2CCCC2)nc2c([nH]c3ccccc32)c1=O	-1	0	-2	86*	13	1	98*	125*
NS(=O)(=O)c1ccc(NC(=O)c2cccc3cc4ccccc4nc23)cc1	1	0	-4	.	.	2	.	.
O=C1COc2ccc(C(=O)CSc3nnc(Cc4ccccc4)o3)cc2N1	1	-1	0	3	15	8	.	.
Cc1ccccc1NC(=O)c1ccc(C)c(S(=O)(=O)Nc2cccnc2)c1	0	0	-1	-2	18	-7	.	.
Cc1ccc2[nH]c3c(=O)n4c(nc3c2c1)SCC4	0	0	-5	123*	13	0	150*	31*
CC(=O)c1cccc(S(=O)(=O)N2CCC(C(=O)N(C)Cc3ccc(Cl)s3)CC2)c1	1	0	-1	-1	.	0	.	.
CC(=O)N1C[C@@H](CN2C(=O)CCC2=O)[C@@H]2C[C@H]1c1ccccc1N2C	0	.	.	.	.	.	.	.
O=C(Nc1cccnc1)Nc1ccc2c(c1)OCO2	2	-1	-4	85*	3	-3	91*	16*
